Assay results taken from ChEMBL document CHEMBL4118097, “Selective Inhibitors of Dual Leucine Zipper Kinase (DLK, MAP3K12) with Activity in a Model of Alzheimer's Disease” (J Med Chem, 2017).

Assays:
[1] = molecular target: T1, Mitogen-activated protein kinase kinase kinase 12 (Homo sapiens, UniProt Q12852); experiment: Inhibition of doxycycline inducible human DLK transfected in HEK293 cells assessed as JNK phosphorylation after […] by Hoechst-33342 staining-based assay; assay type: cell-based
T1 sequence (Q12852 whole entry): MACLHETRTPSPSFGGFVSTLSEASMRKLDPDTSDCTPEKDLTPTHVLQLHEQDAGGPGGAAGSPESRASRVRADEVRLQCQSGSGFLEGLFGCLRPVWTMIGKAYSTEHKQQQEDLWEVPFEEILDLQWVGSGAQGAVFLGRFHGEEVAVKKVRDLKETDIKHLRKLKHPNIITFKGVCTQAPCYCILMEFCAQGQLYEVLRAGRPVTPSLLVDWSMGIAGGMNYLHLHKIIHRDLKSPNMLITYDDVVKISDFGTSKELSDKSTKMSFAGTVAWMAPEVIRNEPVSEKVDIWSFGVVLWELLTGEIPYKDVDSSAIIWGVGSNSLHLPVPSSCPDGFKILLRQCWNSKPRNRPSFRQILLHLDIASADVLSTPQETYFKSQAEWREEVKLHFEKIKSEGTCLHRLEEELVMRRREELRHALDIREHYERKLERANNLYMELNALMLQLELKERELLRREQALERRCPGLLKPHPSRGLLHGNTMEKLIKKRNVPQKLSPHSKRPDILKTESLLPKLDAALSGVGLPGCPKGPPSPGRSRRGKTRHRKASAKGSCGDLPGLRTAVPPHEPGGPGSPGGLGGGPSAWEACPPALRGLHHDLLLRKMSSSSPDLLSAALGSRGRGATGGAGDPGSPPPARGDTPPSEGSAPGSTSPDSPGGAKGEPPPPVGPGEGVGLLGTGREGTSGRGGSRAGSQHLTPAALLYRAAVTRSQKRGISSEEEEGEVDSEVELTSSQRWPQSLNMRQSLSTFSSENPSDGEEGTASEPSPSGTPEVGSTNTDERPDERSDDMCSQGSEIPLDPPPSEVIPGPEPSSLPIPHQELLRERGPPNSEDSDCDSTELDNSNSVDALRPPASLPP

[2] = molecular target: Serine/threonine-protein kinase 17A (Homo sapiens) (UniProt Q9UEE5); experiment: Inhibition of full length recombinant GST-tagged human DRAK1 expressed in baculovirus expression system at 1 uM by FRET assay relative to control
[3] = molecular target: Casein kinase II subunit alpha (Homo sapiens) (UniProt P68400); experiment: Inhibition of CK2alpha1 (unknown origin) at 1 uM by FRET assay relative to control
[4] = molecular target: Serine/threonine-protein kinase Chk2 (Homo sapiens) (UniProt O96017); experiment: Inhibition of recombinant full length His-tagged human CHK2 expressed in baculovirus expression system at 1 uM by FRET assay relative to control
[5] = molecular target: Tyrosine-protein kinase BTK (Homo sapiens) (UniProt Q06187); experiment: Inhibition of recombinant full length His-tagged human BTK cytoplasmic domain expressed in baculovirus expression system at 1 uM by FRET assay relative to control
[6] = molecular target: Activin receptor type-1B (Homo sapiens) (UniProt P36896); experiment: Inhibition of recombinant GST-tagged human ACVR1B catalytic domain (150 to 505 residues) expressed in baculovirus expression system at 1 uM by FRET assay relative to control
[7] = molecular target: Mast/stem cell growth factor receptor Kit (Homo sapiens) (UniProt P10721); experiment: Inhibition of recombinant GST/His-tagged human KIT cytoplasmic domain (544 to 976 residues) at 1 uM by FRET assay relative to control
How it was run: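 Single-point screen at 1 μM compound in a 220-kinase panel run by Life Technologies (SelectScreen). Z′-LYTE format: phosphorylation of a labeled peptide substrate read by FRET. Values are reported as percent inhibition.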

[8] = molecular target: Mitogen-activated protein kinase kinase kinase kinase 5 (Homo sapiens) (UniProt Q9Y4K4); experiment: Inhibition of recombinant full length His-tagged human KHS1 expressed in baculovirus expression system at 1 uM by FRET assay relative to control
[9] = molecular target: Epidermal growth factor receptor (Homo sapiens) (UniProt P00533); experiment: Inhibition of recombinant GST-tagged human EGFR cytoplasmic domain (668 to 1210 residues) expressed in baculovirus expression system at 1 uM by FRET assay relative to control
How it was run: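 Part of a 220-kinase panel run at a single concentration of 1 μM. Z′-LYTE format: phosphorylation of a labelled peptide read by FRET. Values reported as percent inhibition.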

[10] = molecular target: Mitogen-activated protein kinase 12 (Homo sapiens) (UniProt P53778); experiment: Inhibition of recombinant full length His-tagged human p38gamma expressed in baculovirus expression system at 1 uM by FRET assay relative to control
[11] = molecular target: Serine/threonine-protein kinase Nek4 (Homo sapiens) (UniProt P51957); experiment: Inhibition of recombinant full length GST-tagged human NEK4 expressed in baculovirus expression system at 1 uM by FRET assay relative to control
How it was run: (§1)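 Single-concentration screen at 1 μM in Life Technologies SelectScreen, across a 220-kinase panel. Z′-LYTE format measures phosphorylation of a labeled peptide by FRET. Results are reported as percent inhibition.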

[12] = molecular target: Serine/threonine-protein kinase Nek1 (Homo sapiens) (UniProt Q96PY6); experiment: Inhibition of recombinant full length GST-tagged human NEK1 expressed in baculovirus expression system at 1 uM by FRET assay relative to control; how it was run: as §1
[13] = molecular target: Myosin light chain kinase (Homo sapiens) (UniProt Q32MK0); experiment: Inhibition of recombinant human full length N-terminal GST-tagged caMLCK expressed in baculovirus expression system at 1 uM by FRET assay relative to control
[14] = molecular target: Serine/threonine-protein kinase 25 (Homo sapiens) (UniProt O00506); experiment: Inhibition of recombinant full length GST-tagged human YSK1 expressed in baculovirus expression system at 1 uM by FRET assay relative to control
[15] = molecular target: SRSF protein kinase 1 (Homo sapiens) (UniProt Q96SB4); experiment: Inhibition of recombinant full length His-tagged human SRPK1 expressed in baculovirus expression system at 1 uM by FRET assay relative to control
[16] = molecular target: Serine/threonine-protein kinase Sgk2 (Homo sapiens) (UniProt Q9HBY8); experiment: Inhibition of recombinant full length GST-tagged human SGK2 catalytic domain (54 to 427 residues) expressed in baculovirus expression system at 1 uM by FRET assay relative to control; how it was run: as §1
[17] = molecular target: Muscarinic acetylcholine receptor M2 (Homo sapiens) (UniProt P08172); experiment: Binding affinity to recombinant human M2 acetylcholine receptor at 10 uM relative to control
How it was run: (§2)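 Broad radioligand-binding and enzyme screening panel covering 42 targets (biogenic amine and neuropeptide receptors, ion channels, neurotransmitter transporters, acetylcholinesterase). Single test concentration of 10 μM. Results expressed as binding relative to control, with a hit defined as >50% of control.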

Homo sapiens = organism: Homo sapiens; experiment: Binding affinity to L-type calcium channel verapamil/phenylalkylamine binding site (unknown origin) receptor at 10 uM relative to control; how it was run: as §2
[18] = molecular target: Sodium-dependent noradrenaline transporter (Homo sapiens) (UniProt P23975); experiment: Binding affinity to recombinant human norepinephrine transporter at 10 uM relative to control; how it was run: as §2

Mitogen-activated protein kinase 12 (Homo sapiens), sequence (P53778 whole entry): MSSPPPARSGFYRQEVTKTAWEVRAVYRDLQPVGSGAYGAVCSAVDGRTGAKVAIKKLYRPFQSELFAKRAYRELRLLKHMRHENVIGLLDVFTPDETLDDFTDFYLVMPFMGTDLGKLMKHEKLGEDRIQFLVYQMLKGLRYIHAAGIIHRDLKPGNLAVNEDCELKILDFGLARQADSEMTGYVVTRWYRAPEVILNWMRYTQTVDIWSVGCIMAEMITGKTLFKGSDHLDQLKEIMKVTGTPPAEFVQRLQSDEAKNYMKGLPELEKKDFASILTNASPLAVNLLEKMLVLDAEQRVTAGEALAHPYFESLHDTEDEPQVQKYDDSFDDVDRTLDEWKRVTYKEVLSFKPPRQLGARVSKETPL
Serine/threonine-protein kinase Nek1 (Homo sapiens), sequence (Q96PY6 whole entry): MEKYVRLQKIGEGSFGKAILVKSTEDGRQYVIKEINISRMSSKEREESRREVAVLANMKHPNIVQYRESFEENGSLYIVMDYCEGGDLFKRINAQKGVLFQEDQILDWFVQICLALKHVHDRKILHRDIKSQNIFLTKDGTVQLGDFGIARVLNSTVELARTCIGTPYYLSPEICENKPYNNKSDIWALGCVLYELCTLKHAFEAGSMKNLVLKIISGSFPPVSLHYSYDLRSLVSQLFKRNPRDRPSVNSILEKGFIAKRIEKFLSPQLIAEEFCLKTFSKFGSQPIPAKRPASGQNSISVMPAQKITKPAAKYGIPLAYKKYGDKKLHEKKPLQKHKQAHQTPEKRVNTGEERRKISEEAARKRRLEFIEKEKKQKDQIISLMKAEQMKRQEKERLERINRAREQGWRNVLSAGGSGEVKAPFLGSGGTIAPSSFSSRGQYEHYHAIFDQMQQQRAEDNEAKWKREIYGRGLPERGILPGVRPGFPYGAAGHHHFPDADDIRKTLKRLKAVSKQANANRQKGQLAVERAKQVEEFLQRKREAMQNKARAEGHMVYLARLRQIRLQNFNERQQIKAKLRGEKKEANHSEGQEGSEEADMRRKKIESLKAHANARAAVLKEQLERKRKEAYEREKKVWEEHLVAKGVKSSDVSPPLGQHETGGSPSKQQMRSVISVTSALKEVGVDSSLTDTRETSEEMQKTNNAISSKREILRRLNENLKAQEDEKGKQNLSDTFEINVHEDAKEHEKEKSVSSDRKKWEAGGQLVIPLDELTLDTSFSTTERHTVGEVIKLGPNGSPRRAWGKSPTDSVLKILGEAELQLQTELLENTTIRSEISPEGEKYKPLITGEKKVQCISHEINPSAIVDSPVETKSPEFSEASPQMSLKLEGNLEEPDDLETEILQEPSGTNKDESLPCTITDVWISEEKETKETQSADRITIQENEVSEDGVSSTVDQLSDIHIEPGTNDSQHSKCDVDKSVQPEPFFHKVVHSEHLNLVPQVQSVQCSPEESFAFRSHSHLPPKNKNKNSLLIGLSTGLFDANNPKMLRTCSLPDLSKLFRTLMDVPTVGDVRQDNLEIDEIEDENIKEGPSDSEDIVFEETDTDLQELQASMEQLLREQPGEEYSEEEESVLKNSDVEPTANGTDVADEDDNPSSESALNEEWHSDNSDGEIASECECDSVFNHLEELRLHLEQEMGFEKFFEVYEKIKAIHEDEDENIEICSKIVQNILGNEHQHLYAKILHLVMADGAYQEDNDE
Serine/threonine-protein kinase 17A (Homo sapiens), sequence (Q9UEE5 whole entry): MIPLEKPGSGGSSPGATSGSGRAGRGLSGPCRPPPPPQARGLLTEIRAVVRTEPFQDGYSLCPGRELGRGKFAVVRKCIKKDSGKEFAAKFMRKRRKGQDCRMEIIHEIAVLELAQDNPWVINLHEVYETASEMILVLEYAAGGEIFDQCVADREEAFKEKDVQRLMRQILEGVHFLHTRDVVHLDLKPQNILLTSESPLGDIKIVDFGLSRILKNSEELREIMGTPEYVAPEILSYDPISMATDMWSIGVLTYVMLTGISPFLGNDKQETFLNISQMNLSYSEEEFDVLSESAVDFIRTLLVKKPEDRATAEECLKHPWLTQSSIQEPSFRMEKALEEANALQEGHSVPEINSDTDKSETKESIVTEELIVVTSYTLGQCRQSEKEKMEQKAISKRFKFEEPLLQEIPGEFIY
SRSF protein kinase 1 (Homo sapiens), sequence (Q96SB4 whole entry, the tested form may be a part): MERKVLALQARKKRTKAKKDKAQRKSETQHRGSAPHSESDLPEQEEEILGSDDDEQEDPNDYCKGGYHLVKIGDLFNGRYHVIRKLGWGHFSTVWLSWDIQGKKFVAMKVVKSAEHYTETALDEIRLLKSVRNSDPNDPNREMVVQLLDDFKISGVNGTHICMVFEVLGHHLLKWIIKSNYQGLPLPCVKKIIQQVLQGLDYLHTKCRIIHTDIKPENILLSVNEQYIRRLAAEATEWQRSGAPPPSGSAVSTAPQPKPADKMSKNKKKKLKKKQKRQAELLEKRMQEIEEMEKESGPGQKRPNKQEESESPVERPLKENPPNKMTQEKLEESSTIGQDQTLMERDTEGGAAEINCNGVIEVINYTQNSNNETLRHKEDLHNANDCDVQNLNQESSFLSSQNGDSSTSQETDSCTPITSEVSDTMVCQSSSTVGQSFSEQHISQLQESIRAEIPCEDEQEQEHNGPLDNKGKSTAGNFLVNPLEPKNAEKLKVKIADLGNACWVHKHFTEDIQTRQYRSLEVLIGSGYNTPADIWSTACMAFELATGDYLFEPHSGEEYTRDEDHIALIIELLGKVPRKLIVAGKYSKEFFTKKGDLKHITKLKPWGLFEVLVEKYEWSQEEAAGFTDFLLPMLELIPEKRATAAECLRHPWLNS
Myosin light chain kinase (Homo sapiens), sequence (Q32MK0 whole entry): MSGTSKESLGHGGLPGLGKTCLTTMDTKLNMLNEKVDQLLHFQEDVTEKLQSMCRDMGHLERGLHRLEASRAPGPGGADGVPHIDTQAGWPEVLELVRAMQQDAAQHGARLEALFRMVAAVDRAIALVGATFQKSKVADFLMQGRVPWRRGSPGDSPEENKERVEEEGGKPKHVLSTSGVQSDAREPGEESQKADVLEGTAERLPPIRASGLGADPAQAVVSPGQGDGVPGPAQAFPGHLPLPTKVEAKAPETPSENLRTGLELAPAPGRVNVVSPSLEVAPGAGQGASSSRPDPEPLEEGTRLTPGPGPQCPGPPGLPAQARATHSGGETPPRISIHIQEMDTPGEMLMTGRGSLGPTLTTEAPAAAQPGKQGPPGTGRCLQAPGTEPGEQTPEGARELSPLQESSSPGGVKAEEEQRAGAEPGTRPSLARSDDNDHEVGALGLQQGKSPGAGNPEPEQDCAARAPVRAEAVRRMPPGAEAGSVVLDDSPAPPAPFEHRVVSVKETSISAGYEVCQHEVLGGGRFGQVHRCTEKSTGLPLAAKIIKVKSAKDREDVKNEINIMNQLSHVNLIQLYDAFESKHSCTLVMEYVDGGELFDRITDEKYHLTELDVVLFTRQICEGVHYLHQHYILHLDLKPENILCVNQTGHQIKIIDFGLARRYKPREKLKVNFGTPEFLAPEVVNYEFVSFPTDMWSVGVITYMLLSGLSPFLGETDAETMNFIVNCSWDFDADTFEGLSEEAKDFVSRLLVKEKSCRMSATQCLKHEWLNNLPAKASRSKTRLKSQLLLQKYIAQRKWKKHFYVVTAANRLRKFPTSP
Serine/threonine-protein kinase Chk2 (Homo sapiens), sequence (O96017 whole entry, the tested form may be a part): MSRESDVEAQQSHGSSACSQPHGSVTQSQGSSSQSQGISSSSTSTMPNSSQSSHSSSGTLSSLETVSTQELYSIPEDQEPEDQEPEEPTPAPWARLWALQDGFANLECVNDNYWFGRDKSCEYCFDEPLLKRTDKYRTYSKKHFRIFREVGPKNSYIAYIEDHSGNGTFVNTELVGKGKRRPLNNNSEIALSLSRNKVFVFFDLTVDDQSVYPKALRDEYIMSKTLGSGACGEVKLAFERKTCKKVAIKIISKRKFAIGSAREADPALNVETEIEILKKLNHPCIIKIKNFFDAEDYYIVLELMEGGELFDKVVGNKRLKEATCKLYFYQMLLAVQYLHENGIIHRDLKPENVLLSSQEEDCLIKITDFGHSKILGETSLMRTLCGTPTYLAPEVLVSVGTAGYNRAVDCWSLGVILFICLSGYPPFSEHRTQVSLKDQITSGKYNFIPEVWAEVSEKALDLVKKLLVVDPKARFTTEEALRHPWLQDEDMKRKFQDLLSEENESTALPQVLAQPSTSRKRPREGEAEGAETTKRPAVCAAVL
Mitogen-activated protein kinase kinase kinase kinase 5 (Homo sapiens), sequence (Q9Y4K4 whole entry, looked up, the tested form may be a part): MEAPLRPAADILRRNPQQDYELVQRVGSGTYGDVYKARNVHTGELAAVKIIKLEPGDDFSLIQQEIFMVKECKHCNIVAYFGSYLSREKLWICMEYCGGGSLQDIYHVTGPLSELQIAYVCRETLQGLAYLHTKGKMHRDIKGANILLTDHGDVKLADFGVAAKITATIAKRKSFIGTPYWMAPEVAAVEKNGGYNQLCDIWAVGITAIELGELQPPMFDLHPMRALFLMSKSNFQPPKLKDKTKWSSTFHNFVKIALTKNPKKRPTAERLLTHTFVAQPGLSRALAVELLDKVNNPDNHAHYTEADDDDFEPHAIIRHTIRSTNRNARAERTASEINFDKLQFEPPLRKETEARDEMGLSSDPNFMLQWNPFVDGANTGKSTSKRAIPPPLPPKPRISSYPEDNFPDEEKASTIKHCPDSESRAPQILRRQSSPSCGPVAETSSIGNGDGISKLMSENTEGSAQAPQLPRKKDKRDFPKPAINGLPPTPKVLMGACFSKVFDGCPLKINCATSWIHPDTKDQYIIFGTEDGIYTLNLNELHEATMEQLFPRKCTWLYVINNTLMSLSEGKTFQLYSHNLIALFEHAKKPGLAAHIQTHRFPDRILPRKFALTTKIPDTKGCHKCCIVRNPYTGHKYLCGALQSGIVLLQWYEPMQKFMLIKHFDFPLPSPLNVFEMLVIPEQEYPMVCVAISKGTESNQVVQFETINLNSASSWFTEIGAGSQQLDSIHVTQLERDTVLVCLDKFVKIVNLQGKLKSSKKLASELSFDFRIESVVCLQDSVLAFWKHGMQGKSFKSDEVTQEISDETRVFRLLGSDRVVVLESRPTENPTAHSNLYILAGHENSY

Compound	IC50 [1] [nM]	inhibition [2] [%]	inhibition [3] [%]	inhibition [4] [%]	inhibition [5] [%]	inhibition [6] [%]	inhibition [7] [%]	inhibition [8] [%]	inhibition [9] [%]	inhibition [10] [%]	inhibition [11] [%]	inhibition [12] [%]	inhibition [13] [%]	inhibition [14] [%]	inhibition [15] [%]	inhibition [16] [%]	Activity [17] [%]	Activity (Homo sapiens) [%]	Activity [18] [%]
CC(C)n1nc(-c2cnc(N)c(OC(F)(F)F)c2)cc1[C@H]1[C@@H]2CN(C3COC3)C[C@@H]21	195	5.2	1.5	12.8	9.9	-6.8	23.9	25.1	-2	7.8	0.1	5.7	0.8	8	1	2.7	> 50	> 50	> 50
Nc1ncc(-c2cc([C@H]3[C@@H]4CN(C5COC5)C[C@@H]43)n(CC3CC3)n2)cc1C(F)(F)F	144	7.5	3.5	16.3	19.9	2.9	6.5	22.2	-1.1	7.8	2.4	3.6	1.3	-3.8	-1.7	0.3	> 50	> 50	> 50
